# Reference: ChEMBL document CHEMBL5678798 (Clin Cancer Res, 2009)
# Calls of active or inactive are those of the source. No cut-off for these calls is given here.
# Assays:
# MX1 = experiment: Antiproliferative activity against human MX1 cells assessed as reduction in cell viability after 72 hrs by CellTiter-Glo assay; assay type: functional, cell-based; details: MX1, 72 h
# Summary of the method: (§1)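 Cells seeded in 96-well plates, left overnight at 37°C, then exposed to a range of test concentrations for 72 h. Viability read by CellTiter-Glo luminescence; IC50 from four-parameter curve fit. Lines kept at 37°C, 5% CO2, in recommended growth medium.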
# [1] = target: Serine/threonine-protein kinase PAK 4 (Homo sapiens) (UniProt O96013); experiment: Inhibition of N-terminal His6/C-terminal GST-tagged recombinant human PAK4 (295 to end residues) expressed in baculovirus infected Sf21 cells at 3 uM by filter binding assay relative to control
# [2] = target: Tyrosine-protein kinase HCK (Homo sapiens, UniProt P08631); experiment: Inhibition of N-terminal 6His-tagged recombinant human Hck (230 to 497 residues) expressed in baculovirus infected Sf21 cells by filter binding assay
# COLO 205 = experiment: In vivo inhibition of IGF1R in human COLO 205 cells xenografted in IGF1-stimulated po dosed nu/nu CD-1 mouse assessed as reduction in IGF1R phosphorylation pretreated for 4 hrs followed by IGF1 stimulation and measured after 15 min by radioimmunoprecipitation assay; assay type: functional, organism-based; details: dose 1-60 mg/kg, time 4.17 hrs, in the assay text read “measured after 10 min” for “measured after 15 min”
# Summary of the method: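 Female nu/nu CD-1 mice, three per group, bearing ~500 mm3 tumors, given one oral dose of compound or vehicle. At 4 h, 10 µg hIGF-I i.v. via tail vein; saline controls. Tumor and blood taken 10 min later. Tumor lysates in RIPA captured on anti-IGF-IR plates and probed with europium anti-phosphotyrosine. Phospho/total IGF-IR expressed as % of ligand-stimulated control. Blood levels by LC-MS/MS.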
# MHH-ES-1 = experiment: Antiproliferative activity against human MHH-ES-1 cells assessed as reduction in cell viability after 72 hrs by CellTiter-Glo assay; assay type: functional, cell-based; details: MHH-ES-1, 72 h; summary of the method: as §1
# [3] = target: Serine/threonine-protein kinase pim-1 (Homo sapiens) (UniProt P11309); experiment: Inhibition of N-terminal GST-tagged recombinant human full-length Pim-1 expressed in Escherichia coli cells at 0.3 uM by filter binding assay relative to control
# Serine/threonine-protein kinase pim-1 (Homo sapiens), sequence (P11309 whole entry, looked up): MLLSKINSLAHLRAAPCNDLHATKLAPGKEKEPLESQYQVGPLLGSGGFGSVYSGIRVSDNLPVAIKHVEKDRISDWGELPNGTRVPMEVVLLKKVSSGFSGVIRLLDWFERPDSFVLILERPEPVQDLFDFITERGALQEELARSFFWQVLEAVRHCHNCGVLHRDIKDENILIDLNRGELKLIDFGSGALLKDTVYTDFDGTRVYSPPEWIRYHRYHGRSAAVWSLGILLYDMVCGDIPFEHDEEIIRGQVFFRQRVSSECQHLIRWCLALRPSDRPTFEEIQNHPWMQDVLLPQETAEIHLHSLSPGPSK
# Summary of the method: (§2)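 Outsourced single-concentration screen in a commercial panel of 233 protein kinases, run as radiometric filter-binding activity assays. Test agent was tested at 0.3 or 3 µmol/L, as given in each line, from a 10 mmol/L DMSO stock. Activity is expressed as percent inhibition relative to control.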
# [4] = Cytotoxicity against HUVEC cells assessed as reduction in cell viability after 72 hrs by CellTiter-Glo assay; assay type: toxicity, cell-based; details: human; summary of the method: as §1
# [5] = target: Protein-tyrosine kinase 6 (Homo sapiens) (UniProt Q13882); experiment: Inhibition of N-terminal His6-tagged recombinant full-length human BRK expressed in baculovirus infected Sf21 cells at 0.3 uM by filter binding assay relative to control; summary of the method: as §2
# Protein-tyrosine kinase 6 (Homo sapiens), sequence (Q13882 whole entry, looked up): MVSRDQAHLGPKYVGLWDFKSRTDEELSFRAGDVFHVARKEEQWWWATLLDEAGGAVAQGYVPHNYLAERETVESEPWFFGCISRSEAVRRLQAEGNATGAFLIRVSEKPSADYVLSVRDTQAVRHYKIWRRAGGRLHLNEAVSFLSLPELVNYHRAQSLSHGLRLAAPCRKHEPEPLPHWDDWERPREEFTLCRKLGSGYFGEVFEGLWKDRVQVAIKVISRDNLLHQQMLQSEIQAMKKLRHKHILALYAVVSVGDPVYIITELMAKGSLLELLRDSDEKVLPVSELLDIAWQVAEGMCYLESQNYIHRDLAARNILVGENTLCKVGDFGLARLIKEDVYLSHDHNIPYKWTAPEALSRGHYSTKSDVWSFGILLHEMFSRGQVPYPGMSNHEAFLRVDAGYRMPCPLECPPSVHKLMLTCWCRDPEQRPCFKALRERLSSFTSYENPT
# [6] = target: PI3K p110 alpha/p85 alpha (Mus musculus) (UniProt P26450+P42337); experiment: Inhibition of recombinant mouse N-terminal 6His-tagged full length P110alpha/full length mouse p85alpha expressed in baculovirus infected Sf21 cells at 0.3 uM by filter binding assay relative to control
# [7] = Antiproliferative activity against IGF1-stimulated mouse NIH-3T3/LISN cells over expressing human IGF1R assessed as reduction in cell viability preincubated for 2 hr followed by IGF1R stimulation and measured after 72 hrs by CellTiter-Glo assay; assay type: functional, cell-based
# Summary of the method: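 NIH-3T3 overexpressing human IGF-IR, kept in DMEM/10% FBS with 500 µg/mL G418. Seeded on collagen-coated 96-well plates and allowed to adhere 24 h. Switched to serum-free medium, compound or DMSO added for 2 h, then IGF-I 30 ng/mL. Incubated 72 h at 37°C. Read by CellTiter-Glo; IC50 by four-parameter fit.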
# [8] = target: cAMP-dependent protein kinase catalytic subunit PRKX (Homo sapiens) (UniProt P51817); experiment: Inhibition of N-terminal 6His-tagged recombinant full-length human PrKX expressed in baculovirus infected Sf21 cells at 3 uM by filter binding assay relative to control
# cAMP-dependent protein kinase catalytic subunit PRKX (Homo sapiens), sequence (P51817 whole entry): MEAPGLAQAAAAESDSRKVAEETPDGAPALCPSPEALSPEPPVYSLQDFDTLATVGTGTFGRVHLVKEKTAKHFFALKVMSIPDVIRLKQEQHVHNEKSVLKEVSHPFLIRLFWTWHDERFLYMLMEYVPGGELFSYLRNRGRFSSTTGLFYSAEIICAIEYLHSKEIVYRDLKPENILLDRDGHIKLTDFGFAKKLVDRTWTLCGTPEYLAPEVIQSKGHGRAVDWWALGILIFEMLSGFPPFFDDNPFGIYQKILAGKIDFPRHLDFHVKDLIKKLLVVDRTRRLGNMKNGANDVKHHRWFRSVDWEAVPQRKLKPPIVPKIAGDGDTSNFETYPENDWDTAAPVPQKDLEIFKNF
# Summary of the method: (§3)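 KinaseProfiler panel of 233 kinases: radiometric filter-binding activity assays with compound at 0.3 or 3 µmol/L. Read-out is percent inhibition.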
# [9] = target: Cyclin-dependent kinase 16 (Homo sapiens, UniProt Q00536); experiment: Inhibition of PCTAIRE1 (unknown origin)
# [10] = target: Protein-tyrosine kinase 6 (Homo sapiens) (UniProt Q13882); experiment: Inhibition of N-terminal His6-tagged recombinant full-length human BRK expressed in baculovirus infected Sf21 cells at 3 uM by filter binding assay relative to control
# [11] = target: Mitogen-activated protein kinase 10 (Homo sapiens, UniProt P53779); experiment: Inhibition of JNK3 (unknown origin)
# Mitogen-activated protein kinase 10, sequence (P53779 whole entry): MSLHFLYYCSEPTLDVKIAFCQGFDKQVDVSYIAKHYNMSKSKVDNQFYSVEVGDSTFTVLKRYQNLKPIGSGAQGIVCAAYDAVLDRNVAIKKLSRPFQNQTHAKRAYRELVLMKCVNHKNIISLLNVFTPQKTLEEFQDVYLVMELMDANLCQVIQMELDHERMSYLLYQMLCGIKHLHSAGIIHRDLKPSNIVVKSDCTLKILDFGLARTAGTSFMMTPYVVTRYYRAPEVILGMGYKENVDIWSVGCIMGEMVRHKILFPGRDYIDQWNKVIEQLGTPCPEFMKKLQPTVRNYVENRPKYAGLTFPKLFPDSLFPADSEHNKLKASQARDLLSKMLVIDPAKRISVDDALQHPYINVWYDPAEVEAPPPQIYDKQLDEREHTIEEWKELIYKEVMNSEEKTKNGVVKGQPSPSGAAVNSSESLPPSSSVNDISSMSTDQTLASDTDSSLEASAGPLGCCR
# [12] = target: cGMP-dependent protein kinase 1 (Homo sapiens) (UniProt Q13976); experiment: Inhibition of N-terminal 6His-tagged recombinant full-length human PKG1beta expressed in baculovirus infected Sf21 cells at 3 uM by filter binding assay relative to control; summary of the method: as §3
# cGMP-dependent protein kinase 1 (Homo sapiens), sequence (Q13976 whole entry): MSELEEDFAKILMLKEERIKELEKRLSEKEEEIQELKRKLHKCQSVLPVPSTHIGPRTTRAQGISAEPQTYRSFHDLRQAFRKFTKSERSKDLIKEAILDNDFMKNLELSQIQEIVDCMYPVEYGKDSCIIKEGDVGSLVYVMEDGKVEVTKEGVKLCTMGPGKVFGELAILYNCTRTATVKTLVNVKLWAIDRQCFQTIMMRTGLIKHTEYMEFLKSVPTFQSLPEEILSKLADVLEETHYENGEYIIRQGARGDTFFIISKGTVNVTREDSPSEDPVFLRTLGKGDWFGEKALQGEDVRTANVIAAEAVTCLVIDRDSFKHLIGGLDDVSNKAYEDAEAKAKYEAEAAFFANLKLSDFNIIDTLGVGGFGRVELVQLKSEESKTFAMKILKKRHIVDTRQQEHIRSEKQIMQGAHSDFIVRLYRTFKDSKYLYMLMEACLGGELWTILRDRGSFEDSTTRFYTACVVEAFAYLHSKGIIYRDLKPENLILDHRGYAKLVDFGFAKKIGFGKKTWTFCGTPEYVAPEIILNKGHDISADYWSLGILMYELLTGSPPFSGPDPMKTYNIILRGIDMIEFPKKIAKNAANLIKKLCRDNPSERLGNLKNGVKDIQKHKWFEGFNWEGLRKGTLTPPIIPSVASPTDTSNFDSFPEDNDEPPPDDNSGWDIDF
# [13] = target: Tyrosine-protein kinase Fes/Fps (Homo sapiens, UniProt P07332); experiment: Inhibition of N-terminal His6-tagged recombinant full length human Fes expressed in baculovirus infected Sf21 cells by filter binding assay
# Tyrosine-protein kinase Fes/Fps, sequence (P07332 whole entry, the tested form may be a part): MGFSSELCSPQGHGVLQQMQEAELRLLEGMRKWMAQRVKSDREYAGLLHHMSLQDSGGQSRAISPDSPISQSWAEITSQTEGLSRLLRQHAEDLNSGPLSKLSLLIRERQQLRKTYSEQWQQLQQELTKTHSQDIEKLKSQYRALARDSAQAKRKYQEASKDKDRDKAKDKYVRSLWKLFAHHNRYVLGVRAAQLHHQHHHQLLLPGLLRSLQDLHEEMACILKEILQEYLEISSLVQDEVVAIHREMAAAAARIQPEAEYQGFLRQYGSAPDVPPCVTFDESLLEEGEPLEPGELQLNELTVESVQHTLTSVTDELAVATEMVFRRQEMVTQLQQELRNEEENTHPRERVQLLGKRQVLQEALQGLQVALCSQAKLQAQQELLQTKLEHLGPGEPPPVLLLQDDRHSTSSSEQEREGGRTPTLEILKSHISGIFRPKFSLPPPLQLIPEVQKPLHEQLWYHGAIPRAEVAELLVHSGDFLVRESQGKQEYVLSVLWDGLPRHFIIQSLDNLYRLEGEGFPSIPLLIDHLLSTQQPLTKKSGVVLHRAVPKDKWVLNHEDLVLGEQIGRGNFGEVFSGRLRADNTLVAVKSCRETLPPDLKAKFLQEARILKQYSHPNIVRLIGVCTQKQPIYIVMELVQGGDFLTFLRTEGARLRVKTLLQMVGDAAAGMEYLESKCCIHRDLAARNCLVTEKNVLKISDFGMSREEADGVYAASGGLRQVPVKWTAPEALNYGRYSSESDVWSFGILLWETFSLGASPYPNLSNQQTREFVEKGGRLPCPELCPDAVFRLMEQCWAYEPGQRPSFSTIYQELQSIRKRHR
# [14] = target: Discoidin domain-containing receptor 2 (Homo sapiens) (UniProt Q16832); experiment: Inhibition of N-terminal His6-tagged recombinant human DDR2 (467 to end residues) expressed in baculovirus infected Sf21 cells at 3 uM by filter binding assay relative to control
# Discoidin domain-containing receptor 2 (Homo sapiens), sequence (Q16832 whole entry, the tested form may be a part): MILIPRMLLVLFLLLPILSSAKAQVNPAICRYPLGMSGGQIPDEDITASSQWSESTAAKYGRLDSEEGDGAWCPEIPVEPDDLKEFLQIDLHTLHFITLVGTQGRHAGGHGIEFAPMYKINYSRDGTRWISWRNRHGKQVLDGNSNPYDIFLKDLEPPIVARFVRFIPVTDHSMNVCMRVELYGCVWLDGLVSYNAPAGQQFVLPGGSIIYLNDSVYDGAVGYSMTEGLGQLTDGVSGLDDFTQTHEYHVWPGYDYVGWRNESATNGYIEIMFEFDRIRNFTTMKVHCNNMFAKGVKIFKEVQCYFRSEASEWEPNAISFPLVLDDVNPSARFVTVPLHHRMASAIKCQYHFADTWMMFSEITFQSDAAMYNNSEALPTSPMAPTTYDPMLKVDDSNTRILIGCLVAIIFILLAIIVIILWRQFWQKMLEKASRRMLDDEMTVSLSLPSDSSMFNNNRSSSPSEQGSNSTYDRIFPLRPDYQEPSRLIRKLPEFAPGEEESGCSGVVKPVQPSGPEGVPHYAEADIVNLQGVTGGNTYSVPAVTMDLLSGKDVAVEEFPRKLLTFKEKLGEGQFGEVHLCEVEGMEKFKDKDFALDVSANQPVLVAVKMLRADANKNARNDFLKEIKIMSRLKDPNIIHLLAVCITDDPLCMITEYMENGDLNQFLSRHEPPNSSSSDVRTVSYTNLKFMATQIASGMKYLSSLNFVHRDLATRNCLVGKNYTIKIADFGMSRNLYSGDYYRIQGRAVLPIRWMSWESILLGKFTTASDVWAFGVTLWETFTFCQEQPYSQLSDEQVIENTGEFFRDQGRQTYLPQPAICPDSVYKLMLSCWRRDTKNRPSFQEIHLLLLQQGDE
# SK-OV-3 = experiment: Antiproliferative activity against human SK-OV-3 cells assessed as reduction in cell viability after 72 hrs by CellTiter-Glo assay; assay type: functional, cell-based; details: SK-OV-3, 72 h; summary of the method: as §1
# [15] = target: Serine/threonine-protein kinase pim-1 (Homo sapiens) (UniProt P11309); experiment: Inhibition of N-terminal GST-tagged recombinant human full-length Pim-1 expressed in Escherichia coli cells at 3 uM by filter binding assay relative to control; summary of the method: as §2
# [16] = target: Vascular endothelial growth factor receptor 3 (Homo sapiens, UniProt P35916); experiment: Inhibition of N-terminal GST-tagged recombinant human Flt4 (800 to end residues) expressed in baculovirus infected Sf21 cells by filter binding assay
# [17] = target: Serine/threonine-protein kinase PAK 6 (Homo sapiens) (UniProt Q9NQU5); experiment: Inhibition of N-terminal His6-tagged recombinant human PAK6 (382 to end residues) expressed in Sf21 cells at 3 uM by filter binding assay relative to control
# Serine/threonine-protein kinase PAK 6 (Homo sapiens), sequence (Q9NQU5 whole entry, looked up): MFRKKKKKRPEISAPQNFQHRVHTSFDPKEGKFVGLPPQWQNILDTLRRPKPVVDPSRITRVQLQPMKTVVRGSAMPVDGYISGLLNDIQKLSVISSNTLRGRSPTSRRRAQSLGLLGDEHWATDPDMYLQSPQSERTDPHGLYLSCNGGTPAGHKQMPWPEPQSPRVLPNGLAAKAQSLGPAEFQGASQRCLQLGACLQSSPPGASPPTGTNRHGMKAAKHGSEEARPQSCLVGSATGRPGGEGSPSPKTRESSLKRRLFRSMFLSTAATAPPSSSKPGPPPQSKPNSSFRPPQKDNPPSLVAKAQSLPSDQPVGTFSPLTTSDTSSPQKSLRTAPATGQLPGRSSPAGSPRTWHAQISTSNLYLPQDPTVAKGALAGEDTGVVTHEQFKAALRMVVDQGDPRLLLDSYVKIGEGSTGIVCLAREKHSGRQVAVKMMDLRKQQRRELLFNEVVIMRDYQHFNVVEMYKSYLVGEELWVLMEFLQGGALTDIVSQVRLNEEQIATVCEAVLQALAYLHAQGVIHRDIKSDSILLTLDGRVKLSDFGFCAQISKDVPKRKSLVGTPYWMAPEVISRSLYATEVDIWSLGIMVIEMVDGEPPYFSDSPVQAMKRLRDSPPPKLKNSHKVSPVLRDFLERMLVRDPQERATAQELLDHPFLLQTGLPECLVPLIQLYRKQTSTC
# [18] = target: Testis-specific serine/threonine-protein kinase 1 (Homo sapiens) (UniProt Q9BXA7); experiment: Inhibition of 6His-tagged recombinant human full length TSSK1 expressed in baculovirus infected Sf21 cells at 3 uM by filter binding assay relative to control; summary of the method: as §3
# Testis-specific serine/threonine-protein kinase 1 (Homo sapiens), sequence (Q9BXA7 whole entry): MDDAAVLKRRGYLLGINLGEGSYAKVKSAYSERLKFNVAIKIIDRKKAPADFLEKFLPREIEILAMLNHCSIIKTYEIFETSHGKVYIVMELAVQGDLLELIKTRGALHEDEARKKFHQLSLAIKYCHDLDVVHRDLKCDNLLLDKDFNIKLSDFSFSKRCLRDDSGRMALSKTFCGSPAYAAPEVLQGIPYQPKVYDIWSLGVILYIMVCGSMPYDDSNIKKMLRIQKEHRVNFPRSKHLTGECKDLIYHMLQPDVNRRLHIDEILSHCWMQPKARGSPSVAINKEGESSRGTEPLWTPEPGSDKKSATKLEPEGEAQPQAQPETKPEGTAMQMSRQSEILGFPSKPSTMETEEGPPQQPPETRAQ
# [19] = target: Insulin receptor (Mus musculus) (UniProt P15208); details: CD-1, dose 30.0 mg/kg, route po, time 21.0 day
compound,measurement,setting,value
CCc1cc(Nc2nccc(-c3c(-c4ccc(OC)c(C(=O)Nc5c(F)cccc5F)c4)nc4ccccn34)n2)c(OC)cc1N1CCC(N2CCN(S(C)(=O)=O)CC2)CC1,IC50,MX1,189 nM
same,inhibition,[1],0%
same,IC50,[2],275 nM
same,inhibition,COLO 205,Dose-Dependent Effect
same,IC50,MHH-ES-1,> 30000 nM
same,inhibition,[3],-8%
same,IC50 at 72 h,[4],> 20000 nM
same,inhibition,[5],25%
same,inhibition,[6],-10%
same,IC50,[7],60 nM
same,inhibition,[8],1%
same,IC50,[9],> 10000 nM
same,inhibition,[10],38%
same,IC50,[11],> 10000 nM
same,inhibition,[12],32%
same,IC50,[13],148 nM
same,inhibition,[14],10%
same,IC50,SK-OV-3,> 20000 nM
same,inhibition,[15],25%
same,IC50,[16],159 nM
same,inhibition,[17],0%
same,inhibition,[18],11%
same,inhibition,[19],inactive
